Activity calls are given as the source filed them. The calls are words filed in the database; no cut-off is given here.
Tests used:
[1] = target: T1, Adrenergic receptor alpha-1 (Rattus norvegicus, UniProt P15823+P23944+P43140); assay: Displacement of [3H]prazosin from alpha1 adrenoceptor in rat cerebral cortex after 30 mins by microbeta scintillation counting; type: tissue-based
T1 sequence (P15823 whole entry): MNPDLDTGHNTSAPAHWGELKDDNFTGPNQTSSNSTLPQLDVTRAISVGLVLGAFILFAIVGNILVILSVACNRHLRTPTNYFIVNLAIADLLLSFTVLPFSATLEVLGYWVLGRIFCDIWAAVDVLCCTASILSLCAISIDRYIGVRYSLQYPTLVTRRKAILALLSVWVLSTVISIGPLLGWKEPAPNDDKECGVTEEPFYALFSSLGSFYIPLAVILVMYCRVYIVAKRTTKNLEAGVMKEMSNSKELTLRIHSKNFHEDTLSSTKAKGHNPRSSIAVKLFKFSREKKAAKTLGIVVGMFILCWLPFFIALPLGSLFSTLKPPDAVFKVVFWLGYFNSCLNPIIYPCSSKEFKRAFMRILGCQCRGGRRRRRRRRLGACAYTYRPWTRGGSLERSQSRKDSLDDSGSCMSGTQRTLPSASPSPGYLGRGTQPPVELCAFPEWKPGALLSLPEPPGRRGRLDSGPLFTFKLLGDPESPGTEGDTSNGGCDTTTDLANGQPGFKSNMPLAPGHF
T1 sequence (P23944 whole entry): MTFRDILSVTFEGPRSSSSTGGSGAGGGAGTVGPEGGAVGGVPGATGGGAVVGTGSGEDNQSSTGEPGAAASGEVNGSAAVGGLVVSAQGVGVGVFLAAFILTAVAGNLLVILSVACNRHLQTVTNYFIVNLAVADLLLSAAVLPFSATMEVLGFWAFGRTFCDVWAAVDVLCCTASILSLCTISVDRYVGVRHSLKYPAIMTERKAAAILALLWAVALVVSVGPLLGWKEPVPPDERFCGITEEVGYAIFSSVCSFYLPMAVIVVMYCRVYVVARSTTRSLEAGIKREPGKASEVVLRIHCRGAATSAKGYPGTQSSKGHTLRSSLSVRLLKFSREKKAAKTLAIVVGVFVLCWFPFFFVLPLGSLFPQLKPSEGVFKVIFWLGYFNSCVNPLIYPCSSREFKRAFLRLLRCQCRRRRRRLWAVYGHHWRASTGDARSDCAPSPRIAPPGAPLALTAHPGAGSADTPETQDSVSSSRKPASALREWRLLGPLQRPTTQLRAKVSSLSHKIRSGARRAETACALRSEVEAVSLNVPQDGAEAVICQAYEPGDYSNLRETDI
T1 sequence (P43140 whole entry): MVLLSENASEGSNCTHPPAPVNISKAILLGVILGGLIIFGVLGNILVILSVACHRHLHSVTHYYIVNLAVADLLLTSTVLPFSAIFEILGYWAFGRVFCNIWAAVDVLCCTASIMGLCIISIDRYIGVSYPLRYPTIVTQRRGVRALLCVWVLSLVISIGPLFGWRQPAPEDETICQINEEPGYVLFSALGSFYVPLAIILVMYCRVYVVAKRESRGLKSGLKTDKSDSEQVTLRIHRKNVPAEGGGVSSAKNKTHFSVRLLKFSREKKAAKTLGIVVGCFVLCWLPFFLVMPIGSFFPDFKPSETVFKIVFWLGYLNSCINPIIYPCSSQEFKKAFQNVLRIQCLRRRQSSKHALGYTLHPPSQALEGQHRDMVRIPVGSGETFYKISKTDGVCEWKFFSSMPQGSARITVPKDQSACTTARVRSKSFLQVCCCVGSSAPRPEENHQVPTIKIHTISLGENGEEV
How it was run: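 Rat cerebral cortex homogenised in ice-cold 50 mM Tris-HCl (pH 7.6 at 25 °C), washed twice at 20000×g and resuspended at 10 mg wet weight/ml. Incubated with [3H]prazosin (19.5 Ci/mmol) and test compound for 30 min at 25 °C. Nonspecific binding defined with 10 µM phentolamine. GF/B filtration, scintillation counting, three-parameter logistic competition fit.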

Rattus norvegicus [2] = assay: Antiarrhythmic activity in Wistar rat assessed as effect on heart beat at 10 mg/kg, iv after 1 min; type: functional
How it was run: (§1)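 Male Wistar rats (180–250 g), anaesthetised with thiopental 60 mg/kg ip. Standard lead II ECG recorded at 50 mm/s just before dosing and at 1, 5 and 15 min after. Heart rate and P–Q, Q–T and QRS intervals were read. n=6 per group, mean ± SEM, one-way ANOVA.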

Rattus norvegicus [3] = assay: Antiarrhythmic activity in Wistar rat assessed as effect on heart beat at 10 mg/kg, iv after 5 mins; type: functional; how it was run: as §1
Rattus norvegicus [4] = assay: Antiarrhythmic activity in Wistar rat assessed as effect on heart beat at 10 mg/kg, iv after 15 mins; type: functional; how it was run: as §1
Rattus norvegicus [5] = assay: Cardiotoxicity in Wistar rat assessed as effect on P-Q interval at 10 mg/kg, iv after 1 min; type: toxicity, organism-based; design: dose 10 mg/kg, route intravenous; conditions: in vivo; how it was run: as §1
Rattus norvegicus [6] = assay: Cardiotoxicity in Wistar rat assessed as effect on P-Q interval at 10 mg/kg, iv after 5 mins; type: toxicity, organism-based; design: dose 10 mg/kg, route intravenous; conditions: in vivo; how it was run: as §1
Rattus norvegicus [7] = assay: Cardiotoxicity in Wistar rat assessed as effect on P-Q interval at 10 mg/kg, iv after 15 mins; type: toxicity, organism-based; design: dose 10 mg/kg, route intravenous; conditions: in vivo, 0.25 h; how it was run: as §1
Rattus norvegicus [8] = assay: Cardiotoxicity in Wistar rat assessed as effect on Q-T interval at 10 mg/kg, iv after 1 min; type: toxicity, organism-based; design: dose 10 mg/kg, route intravenous; conditions: in vivo; how it was run: as §1
Rattus norvegicus [9] = assay: Cardiotoxicity in Wistar rat assessed as effect on Q-T interval at 10 mg/kg, iv after 5 mins; type: toxicity, organism-based; design: dose 10 mg/kg, route intravenous; conditions: in vivo; how it was run: as §1
Rattus norvegicus [10] = assay: Cardiotoxicity in Wistar rat assessed as effect on Q-T interval at 10 mg/kg, iv after 15 mins; type: toxicity, organism-based; design: dose 10 mg/kg, route intravenous; conditions: in vivo, 0.25 h; how it was run: as §1
Rattus norvegicus [11] = assay: Cardiotoxicity in Wistar rat assessed as effect on QRS interval at 10 mg/kg, iv after 1 min; type: toxicity, organism-based; design: dose 10 mg/kg, route intravenous; conditions: in vivo; how it was run: as §1
Rattus norvegicus [12] = assay: Cardiotoxicity in Wistar rat assessed as effect on QRS interval at 10 mg/kg, iv after 5 mins; type: toxicity, organism-based; design: dose 10 mg/kg, route intravenous; conditions: in vivo; how it was run: as §1
Rattus norvegicus [13] = assay: Cardiotoxicity in Wistar rat assessed as effect on QRS interval at 10 mg/kg, iv after 15 mins; type: toxicity, organism-based; design: dose 10 mg/kg, route intravenous; conditions: in vivo, 0.25 h; how it was run: as §1
Rattus norvegicus [14] = assay: Antiarrhythmic activity in Wistar rat assessed as protection against adrenaline-induced extrasystoles at 2.5 to 10 mg/kg, iv administered 15 mins prior to adrenaline-challenge; type: functional, organism-based; conditions: Heart
How it was run: (§2)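 Szekeres model in male Wistar rats anaesthetised with thiopental (60 mg/kg ip). Test compound given iv in water (2.5–10 mg/kg) 15 min before adrenaline 20 µg/kg iv. Scored for extrasystoles, bigeminy and mortality; activity means no premature beats and inhibited arrhythmia versus controls.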

Rattus norvegicus [15] = assay: Antiarrhythmic activity in Wistar rat assessed as protection against adrenaline-induced bigeminy at 2.5 to 10 mg/kg, iv administered 15 mins prior to adrenaline-challenge; type: functional, organism-based; conditions: Heart; how it was run: as §2
Rattus norvegicus [16] = assay: Antiarrhythmic activity in barium chloride-induced Wistar rat arrhythmia model assessed as protection against mortality at 2.5 to 10 mg/kg, iv administered 15 mins prior to barium chloride-challenge; type: functional, organism-based; conditions: Heart
How it was run: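 Szekeres model in male Wistar rats. Activity is gradual disappearance of arrhythmia with restored sinus rhythm; protection against disturbances and death scored. Groups of 6 animals.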

Rattus norvegicus [17] = assay: Antiarrhythmic activity in iv dosed Wistar rat assessed as protection against adrenaline-induced arrhythmia administered 15 mins prior to adrenaline-challenge; type: functional; conditions: Heart; how it was run: as §2
Rattus norvegicus [18] = assay: Hypotensive activity in normotensive Wistar rat assessed as decrease in systolic blood pressure at 2.5 to 10 mg/kg, iv at 1 min; type: organism-based, Artery; design: dose 2.5-10 mg/kg, route intravenous; conditions: in vivo
How it was run: (§3)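 Right carotid artery cannulated with heparin-saline-filled tubing for blood pressure recording. After 5 min stabilisation, compound injected iv into the caudal vein (2.5–10 mg/kg, 1 ml/kg). Systolic and diastolic pressure followed for 60 min. n=6 per group, mean ± SEM, one-way ANOVA.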

Rattus norvegicus [19] = assay: Hypotensive activity in normotensive Wistar rat assessed as decrease in diastolic blood pressure at 2.5 to 10 mg/kg, iv at 1 min; type: organism-based, Artery; design: dose 2.5-10 mg/kg, route intravenous; conditions: in vivo; how it was run: as §3
Rattus norvegicus [20] = assay: Hypotensive activity in normotensive Wistar rat assessed as decrease in systolic blood pressure at 2.5 to 10 mg/kg, iv after 1 min measured up to 60 mins; type: organism-based, Artery; design: dose 2.5-10 mg/kg, route intravenous; conditions: in vivo; how it was run: as §3
Rattus norvegicus [21] = assay: Hypotensive activity in normotensive Wistar rat assessed as decrease in diastolic blood pressure at 2.5 to 10 mg/kg, iv after 1 min measured up to 60 mins; type: organism-based, Artery; design: dose 2.5-10 mg/kg, route intravenous; conditions: in vivo; how it was run: as §3

## COC(=O)CN1C(=O)N(CCCCN2CCN(c3ccccc3OC)CC2)C(c2ccccc2)(c2ccccc2)C1=O.Cl
[1]
  Ki: 25 nM
  pKi: 7.6
Rattus norvegicus [2]
  Activity: 355.8 min⁻¹
Rattus norvegicus [3]
  Activity: 354.3 min⁻¹
Rattus norvegicus [4]
  Activity: 357.8 min⁻¹
Rattus norvegicus [5]
  Activity: 62.6 ms
Rattus norvegicus [6]
  Activity: 63.3 ms
Rattus norvegicus [7]
  Activity: 62.8 ms
Rattus norvegicus [8]
  Activity: 74.6 ms
Rattus norvegicus [9]
  Activity: 73.3 ms
Rattus norvegicus [10]
  Activity: 75.6 ms
Rattus norvegicus [11]
  Activity: 19.6 ms
Rattus norvegicus [12]
  Activity: 19.3 ms
Rattus norvegicus [13]
  Activity: 19.5 ms
Rattus norvegicus [14]
  Activity: Active
Rattus norvegicus [15]
  Activity: Active
Rattus norvegicus [16]
  Activity: Active
Rattus norvegicus [17]
  ED50: 1.8 mg/kg
Rattus norvegicus [18]
  Activity: Toxic
Rattus norvegicus [19]
  Activity: Toxic
Rattus norvegicus [20]
  Activity: Non-toxic
Rattus norvegicus [21]
  Activity: Non-toxic

## CCOC(=O)C(C)N1C(=O)N(CC(O)CN2CCN(c3ccccc3OC)CC2)C(c2ccccc2)(c2ccccc2)C1=O.Cl (racemic)
Rattus norvegicus [14]
  Activity: Active
Rattus norvegicus [15]
  Activity: Active
Rattus norvegicus [16]
  Activity: Active
Rattus norvegicus [17]
  ED50: 0.41 mg/kg

Source: ChEMBL document CHEMBL2040780, “Antiarrhythmic properties of phenylpiperazine derivatives of phenytoin with α₁-adrenoceptor affinities” (Bioorg Med Chem, 2012)
